In ChEMBL document CHEMBL4689842, “EUbOPEN Chemogenomics Library wave 1” (2021):

Tested on: U2OS
Experiment: Multiplex assay against U2OS
Type: toxicity, cell-based
Conditions: human
Method in brief: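 On a CQ1 microscope at 37°C and 5% CO2, live cells were imaged after compound addition. They had been stained at seeding with Hoechst33342, BioTracker Green Microtubule Cytoskeleton Dye, MitoTracker Red and Annexin V Alexa Fluor 680. CellPathfinder machine-learning gating assigned cells to Hoechst high-intensity objects or normal cells, normal cells to healthy, pyknosed or fragmented nuclei, and pyknosed cells to mitotic or apoptotic. Tubulin, mitochondrial-mass and membrane-permeability phenotypes are per cents of healthy-nucleus cells.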

[1] = 12 h, 1 µM, compound concentration 1 uM, replicate 1
[2] = 12 h, 1 µM, compound concentration 1 uM, replicate 2
[3] = 12 h, 10 µM, compound concentration 10 uM, replicate 1
[4] = 12 h, 10 µM, compound concentration 10 uM, replicate 2
[5] = 24 h, 1 µM, compound concentration 1 uM, replicate 1
[6] = 24 h, 1 µM, compound concentration 1 uM, replicate 2
[7] = 24 h, 10 µM, compound concentration 10 uM, replicate 1
[8] = 24 h, 10 µM, compound concentration 10 uM, replicate 2

CCN1CCN(c2ccc(Nc3cc(N(C)C(=O)Nc4c(Cl)c(OC)cc(OC)c4Cl)ncn3)cc2)CC1 [INFIGRATINIB]
Population Apoptotic (%) [1]: 33%
Population Fragmented Nuclei (%) [1]: 15%
Population Healthy Nuclei (%) [1]: 60%
Population Hoechst High Intensity Objects (%) [1]: 4%
Population Membrane Permeable-Phenotype (%) [1]: 20%
Population Mitochondria Different-Phenotype (%) [1]: 38%
Population Mitotic Cells (%) [1]: 66%
Population Normal (%) [1]: 95%
Population Pyknosed Nuclei (%) [1]: 24%
Population Tubulin-Different-Phenotype (%) [1]: 71%
Total Cell Count [1]: 142
Population Apoptotic (%) [2]: 40%
Population Fragmented Nuclei (%) [2]: 26%
Population Healthy Nuclei (%) [2]: 51%
Population Hoechst High Intensity Objects (%) [2]: 10%
Population Membrane Permeable-Phenotype (%) [2]: 21%
Population Mitochondria Different-Phenotype (%) [2]: 55%
Population Mitotic Cells (%) [2]: 59%
Population Normal (%) [2]: 89%
Population Pyknosed Nuclei (%) [2]: 21%
Population Tubulin-Different-Phenotype (%) [2]: 55%
Total Cell Count [2]: 127
Population Apoptotic (%) [3]: 50%
Population Fragmented Nuclei (%) [3]: 4%
Population Healthy Nuclei (%) [3]: 87%
Population Hoechst High Intensity Objects (%) [3]: 6%
Population Membrane Permeable-Phenotype (%) [3]: 11%
Population Mitochondria Different-Phenotype (%) [3]: 17%
Population Mitotic Cells (%) [3]: 50%
Population Normal (%) [3]: 93%
Population Pyknosed Nuclei (%) [3]: 7%
Population Tubulin-Different-Phenotype (%) [3]: 18%
Total Cell Count [3]: 198
Population Apoptotic (%) [4]: 16%
Population Fragmented Nuclei (%) [4]: 7%
Population Hoechst High Intensity Objects (%) [4]: 13%
Population Mitochondria Different-Phenotype (%) [4]: 18%
Population Mitotic Cells (%) [4]: 83%
Population Normal (%) [4]: 86%
Population Pyknosed Nuclei (%) [4]: 5%
Population Tubulin-Different-Phenotype (%) [4]: 13%
Total Cell Count [4]: 86
Population Apoptotic (%) [5]: 49%
Population Fragmented Nuclei (%) [5]: 16%
Population Healthy Nuclei (%) [5]: 44%
Population Hoechst High Intensity Objects (%) [5]: 8%
Population Membrane Permeable-Phenotype (%) [5]: 30%
Population Mitochondria Different-Phenotype (%) [5]: 63%
Population Mitotic Cells (%) [5]: 50%
Population Normal (%) [5]: 91%
Population Pyknosed Nuclei (%) [5]: 38%
Population Tubulin-Different-Phenotype (%) [5]: 81%
Total Cell Count [5]: 192
Population Apoptotic (%) [6]: 70%
Population Fragmented Nuclei (%) [6]: 30%
Population Healthy Nuclei (%) [6]: 39%
Population Hoechst High Intensity Objects (%) [6]: 14%
Population Membrane Permeable-Phenotype (%) [6]: 19%
Population Mitochondria Different-Phenotype (%) [6]: 78%
Population Mitotic Cells (%) [6]: 29%
Population Normal (%) [6]: 85%
Population Pyknosed Nuclei (%) [6]: 30%
Population Tubulin-Different-Phenotype (%) [6]: 70%
Total Cell Count [6]: 151
Population Apoptotic (%) [7]: 14%
Population Fragmented Nuclei (%) [7]: 5%
Population Healthy Nuclei (%) [7]: 87%
Population Hoechst High Intensity Objects (%) [7]: 2%
Population Membrane Permeable-Phenotype (%) [7]: 15%
Population Mitochondria Different-Phenotype (%) [7]: 14%
Population Mitotic Cells (%) [7]: 85%
Population Normal (%) [7]: 97%
Population Pyknosed Nuclei (%) [7]: 7%
Population Tubulin-Different-Phenotype (%) [7]: 23%
Total Cell Count [7]: 199
Population Apoptotic (%) [8]: 27%
Population Fragmented Nuclei (%) [8]: 10%
Population Healthy Nuclei (%) [8]: 81%
Population Hoechst High Intensity Objects (%) [8]: 9%
Population Membrane Permeable-Phenotype (%) [8]: 17%
Population Mitochondria Different-Phenotype (%) [8]: 20%
Population Mitotic Cells (%) [8]: 72%
Population Normal (%) [8]: 90%
Population Pyknosed Nuclei (%) [8]: 8%
Population Tubulin-Different-Phenotype (%) [8]: 11%
Total Cell Count [8]: 81
